Laboratory results from PMC3901407 (Nature methods, 2013).

Legend:
[1] = system: JNK activation in C22A-ZAK-transfected HEK-293T cells; assay: Western blotting of phospho-JNK; format: cell-based, human; settings: H2O2 1 mM, 30 min
How it was run: (§1)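 HEK-293T cells stably expressing FLAG-ZAK came from retroviral infection and hygromycin selection. They grew 24 h in DMEM/10% FBS, then were serum-starved 24 h and treated at 37 °C. Cells were sonicated in PBS with protease and phosphatase inhibitors. For blotting, 30 μg soluble lysate went on SDS-PAGE and nitrocellulose, blocked in 5% milk/TBST, with primary antibodies (1:2000, 16 h, 4 °C) and IRDye secondaries (1:10,000, 1 h). Read-out: infrared-scanned phospho-JNK, normalized.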

[2] = system: JNK activation in WT-ZAK-transfected HEK-293T cells; assay: Western blotting of phospho-JNK; format: cell-based, human; settings: H2O2 1 mM, 30 min
How it was run: as §1

WT-ZAK and C22A-ZAK [3] = target: T1, WT-ZAK and C22A-ZAK (Homo sapiens, UniProt Q9NYL2); assay: gel-based ABPP, HNEyne labelling in living cells; format: cell-based; settings: 5 μM HNEyne, 1 hour, 37°C
WT-ZAK and C22A-ZAK [4] = target: T1, WT-ZAK and C22A-ZAK; assay: gel-based ABPP, HNEyne labelling in proteomes; format: binding; settings: 10 μM HNEyne, 1 hour, HEK-293T lysate

T1 sequence (Q9NYL2 1-455 isoform Q9NYL2-2, stated change not applied): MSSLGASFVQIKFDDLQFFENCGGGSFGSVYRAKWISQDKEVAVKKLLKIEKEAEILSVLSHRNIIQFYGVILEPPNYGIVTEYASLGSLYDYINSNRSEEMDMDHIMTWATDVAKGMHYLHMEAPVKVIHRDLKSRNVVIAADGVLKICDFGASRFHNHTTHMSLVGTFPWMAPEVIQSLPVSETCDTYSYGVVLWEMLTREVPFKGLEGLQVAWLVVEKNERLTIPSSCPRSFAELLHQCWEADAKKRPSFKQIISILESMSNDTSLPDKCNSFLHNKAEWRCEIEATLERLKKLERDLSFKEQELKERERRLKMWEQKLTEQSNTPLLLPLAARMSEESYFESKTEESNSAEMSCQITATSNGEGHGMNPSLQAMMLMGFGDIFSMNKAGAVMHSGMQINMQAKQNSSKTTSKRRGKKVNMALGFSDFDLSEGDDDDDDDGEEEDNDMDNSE

| SMILES | JNK activity after H2O2 [1] | JNK activity after H2O2 [2] | direct labeling of ZAK by HNEyne in living cells (WT-ZAK and C22A-ZAK [3]) | direct labeling of ZAK by HNEyne in vitro (WT-ZAK and C22A-ZAK [4]) |
| --- | --- | --- | --- | --- |
| OO [H2O2] | stimulated JNK activity | stimulated JNK activity | – | – |
| C#CCCCC(O)C=CC=O (stereo not shown) [HNEyne] | – | – | direct labeling of WT-, but not the C22A-ZAK mutant | direct labeling of WT-, but not the C22A-ZAK mutant |
